Experimental data taken from PMC9589333 (ERJ Open Research, 2022).

What was measured:
[1] = system: healthy male subjects; experiment: Phase I study; type: in vivo, human; conditions: for Body weight, mean±SD change from baseline: placebo 0.21±1.06
Procedure, shortened: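 Healthy males aged 18–45 years with BMI 18.5–29.9 kg·m−2, partially randomised to oral test compound or matching placebo. Single doses were 36 or 48 mg, fasted and patient-blinded. Twice-daily doses were 6 or 12 mg over 14 days, fed and double-blind. Drug-related AEs were graded mild, moderate or severe. ECG, laboratory tests and, for multiple dosing, suicidality were also assessed. Descriptive statistics only.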

[2] = Phase I study: pharmacokinetics of BI 1015550 in plasma and urine; type: in vivo, human; conditions: for AUCτ,1 / Cmax / RA,AUC (accumulation ratio) / RA,Cmax (accumulation ratio) / AUCτ,ss / CLR,0–120 (renal clearance) / fe0–120 (fraction excreted unchanged in urine 0–120 h) / AUC0−∞: gMean; for AUCτ,ss: steady state
Procedure, shortened: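 Oral test compound was given to healthy males as single doses (36 or 48 mg, fasted) or 6 or 12 mg twice daily (fed). Twice-daily dosing was a morning dose on day 1, none on day 2 (34-h sampling), days 3–13 twice daily, and a morning dose on day 14. Read-outs were plasma Cmax, AUC0–∞, first-dose and steady-state AUCτ, accumulation ratios and 0–120 h urinary excretion, reported as gMean with gCV.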

[3] = system: patients with idiopathic pulmonary fibrosis; experiment: Phase Ic study; type: in vivo, human
Procedure, shortened: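 Randomised, double-blind, placebo-controlled within-dose-group study at 11 European sites. Patients with IPF, aged ≥40 years, had no nintedanib or pirfenidone within 30 days and none planned. Dosing was oral, 18 mg twice daily, for up to 12 weeks, reduced to 4 weeks by amendment. Drug-related AEs were graded mild, moderate or severe. ECG, laboratory tests and suicidality were also assessed. Descriptive statistics only.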

[4] = Phase Ic study: pharmacokinetics of BI 1015550 in plasma; type: in vivo, human
Procedure, shortened: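 IPF patients received oral 18 mg twice daily. Plasma Cmax and AUCτ,1 were taken after the first dose on day 1, and Cmax,ss and AUCτ,ss after the morning dose on day 14. Accumulation ratios were calculated as steady-state over single-dose values. Results are reported as geometric mean with gCV.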

[5] = system: patients with idiopathic pulmonary fibrosis; experiment: Phase Ic study: exploratory lung function efficacy endpoints; type: in vivo, human; conditions: IPF, 18 mg twice daily
[6] = system: human lung fibroblast; conditions: in vitro; cited from earlier work
[7] = after single and multiple oral administration
[8] = IPF, 18 mg twice daily, placebo 40.0%

[O-][S+]1CCc2nc(N3CCC(c4ncc(Cl)cn4)CC3)nc(NC3(CO)CCC3)c21 (centres unmarked) [BI 1015550]
Subjects with any AE ([1]; MRD 6 mg twice daily, n=8): 2 (25.0) n (%) | Subjects with investigator-defined drug-related AEs ([1]; MRD 6 mg twice daily, n=8): 2 (25.0) n (%) | Body weight, mean±SD change from baseline ([1]; MRD 6 mg twice daily): –1.21±0.43 kg | Clinically relevant laboratory finding: increase in blood triglycerides, considered drug-related ([1]; MRD 12 mg twice daily): one subject | Subjects with any AE ([1]; MRD 12 mg twice daily, n=8): 5 (62.5) n (%) | Subjects with investigator-defined drug-related AEs ([1]; MRD 12 mg twice daily, n=8): 4 (50.0) n (%) | Body weight, mean±SD change from baseline ([1]; MRD 12 mg twice daily): –1.34±1.61 kg | Suicidal ideation or behaviour (C-SSRS) ([1]; MRD part): No incidence | Gastrointestinal disorders ([1]; MRD part, placebo 12.5%): 18.8% | Nervous system disorders (headache) ([1]; MRD part, placebo 12.5%): 31.3% | Subjects with AEs ([1]; MRD part, placebo 37.5%): 43.8% | Subjects with any AE ([1]; MRD total, n=16): 7 (43.8) n (%) | Subjects with investigator-defined drug-related AEs ([1]; MRD total, n=16): 6 (37.5) n (%) | Subjects with any AE ([1]; SRD 36 mg single dose, n=6): 4 (66.7) n (%) | Subjects with investigator-defined drug-related AEs ([1]; SRD 36 mg single dose, n=6): 2 (33.3) n (%) | Subjects with any AE ([1]; SRD 48 mg single dose, n=6): 4 (66.7) n (%) | Subjects with investigator-defined drug-related AEs ([1]; SRD 48 mg single dose, n=6): 4 (66.7) n (%) | Deaths, severe AEs, serious AEs, AEs of special interest or other significant AEs ([1]; SRD and MRD parts): no reported | ECG recordings or vital signs ([1]; SRD and MRD parts): no clinically relevant findings | Intensity of all AEs ([1]; SRD and MRD parts): mild or moderate | Gastrointestinal disorders ([1]; SRD part, placebo 16.7%): 25.0% | Nervous system disorders (headache and dizziness) ([1]; SRD part, placebo 16.7%): 41.7% | Subjects with AEs ([1]; SRD part, placebo 16.7%): 66.7% | Subjects with any AE ([1]; SRD total, n=12): 8 (66.7) n (%) | Subjects with investigator-defined drug-related AEs ([1]; SRD total, n=12): 6 (50.0) n (%) | Subjects with drug-related AEs ([1]; multiple doses (MRD total), placebo 12.5%): 37.5% | Subjects with drug-related AEs ([1]; single dose (SRD total), placebo 16.7%): 50.0% | Dose proportionality of AUC ([2]; 36 mg to 48 mg single dose and 6 mg to 12 mg twice daily): dose-proportional increase in AUC | Median time from last dosing to the maximum measured concentration [2, 7]: 1.25 to 1.52 h | Terminal half-lives [2, 7]: 16 to 27 h | AUCτ,1 ([2]; MRD 6 mg twice daily, after first dose, fed, n=8, gCV 24.8%): 0.564 µM·h | Cmax ([2]; MRD 6 mg twice daily, after first dose, fed, n=8, gCV 28.2%): 103 nM | RA,AUC (accumulation ratio) ([2]; MRD 6 mg twice daily, fed, n=8, gCV 9.91%): 1.85 | RA,Cmax (accumulation ratio) ([2]; MRD 6 mg twice daily, fed, n=8, gCV 35.0%): 1.60 | AUCτ,ss ([2]; MRD 6 mg twice daily, fed, n=8, gCV 25.7%): 1.05 µM·h | AUCτ,1 ([2]; MRD 12 mg twice daily, after first dose, fed, n=8, gCV 15.9%): 1.37 µM·h | Cmax ([2]; MRD 12 mg twice daily, after first dose, fed, n=8, gCV 29.9%): 229 nM | RA,AUC (accumulation ratio) ([2]; MRD 12 mg twice daily, fed, n=8, gCV 14.8%): 1.68 | RA,Cmax (accumulation ratio) ([2]; MRD 12 mg twice daily, fed, n=8, gCV 23.6%): 1.52 | AUCτ,ss ([2]; MRD 12 mg twice daily, fed, n=8, gCV 15.8%): 2.3 µM·h | CLR,0–120 (renal clearance) ([2]; SRD 36 mg, fasted, n=4, gCV 21.5%): 30.5^+ mL·min^−1 | fe0–120 (fraction excreted unchanged in urine 0–120 h) ([2]; SRD 36 mg, fasted, n=5, gCV 45.2%): 12.5^¶ % | Cmax ([2]; SRD 36 mg, fasted, n=6, gCV 20.7%): 710 nM | AUC0−∞ ([2]; SRD 36 mg, fasted, n=6, gCV 21.2%): 5910 nmol·h/L | fe0–120 (fraction excreted unchanged in urine 0–120 h) ([2]; SRD 48 mg, fasted, n=4, gCV 13.4%): 12.1^+ % | CLR,0–120 (renal clearance) ([2]; SRD 48 mg, fasted, n=4, gCV 20.6%): 25.2^+ mL·min^−1 | AUC0−∞ ([2]; SRD 48 mg, fasted, n=5, gCV 17.2%): 8700^¶ nmol·h·L^−1 | Cmax ([2]; SRD 48 mg, fasted, n=6, gCV 15.5%): 955 nM | Steady state reached ([2]; multiple twice-daily administrations): ≤ 6 days | Mean observed weight loss ([3]; IPF patients treated for up to 12 weeks, placebo –1.18): –1.74 kg | 12-lead ECG or vital signs ([3]; IPF, 18 mg twice daily): no clinically relevant findings | C-reactive protein (laboratory tests) ([3]; IPF, 18 mg twice daily): slight increase | Deaths ([3]; IPF, 18 mg twice daily): no reported deaths | Diarrhoea ([3]; IPF, 18 mg twice daily): 40.0% | Nasopharyngitis ([3]; IPF, 18 mg twice daily): 40% | Severe AE (considered drug related, led to discontinuation) ([3]; IPF, 18 mg twice daily): one severe AE of insomnia | Suicidal ideation or behaviour (C-SSRS) ([3]; IPF, 18 mg twice daily): no cases | Body weight, difference between the two treatment groups ([3]; IPF, 18 mg twice daily vs placebo): no notable difference | AE leading to discontinuation of study drug ([3]; IPF, 18 mg twice daily, n=10): 1 (10.0) n (%) | Investigator-defined drug-related AE ([3]; IPF, 18 mg twice daily, n=10): 9 (90.0) n (%) | Patients requiring or prolonging hospitalisation ([3]; IPF, 18 mg twice daily, n=10): 1 (10.0) n (%) | Patients with AESI (hepatic injury) ([3]; IPF, 18 mg twice daily, n=10): 0 (0.0) n (%) | Patients with SAEs ([3]; IPF, 18 mg twice daily, n=10): 1 (10.0) n (%) | Patients with other significant AEs according to ICH E3 ([3]; IPF, 18 mg twice daily, n=10): 1 (10.0) n (%) | Severe AEs ([3]; IPF, 18 mg twice daily, n=10): 1 (10.0) n (%) | Gastrointestinal disorders [3, 8]: 80.0% | Infections and infestations [3, 8]: 50.0% | Patients with drug-related AEs ([3]; IPF, 18 mg twice daily, placebo 60.0%): 90.0% | Exposure predictions (AUC0-24,ss) versus predefined exposure threshold ([4]; 24 mg twice-daily dose group (not dosed)): exceeded the predefined exposure threshold | Administrations until 95% of the steady-state concentration was reached ([4]; IPF, 18 mg twice daily): approximately five | Accumulation ratio based on AUCτ ([4]; gMean, IPF, 18 mg twice daily): 1.87 | Accumulation ratio based on Cmax ([4]; gMean, IPF, 18 mg twice daily): 1.66 | AUCτ,1 ([4]; gMean, IPF, 18 mg twice daily, day 1 after first dose, n=10, gCV 18.2%): 1.99 µM·h | Cmax ([4]; gMean, IPF, 18 mg twice daily, day 1 after first dose, n=10, gCV 23.1%): 277 nM | AUCτ,ss ([4]; gMean, IPF, 18 mg twice daily, day 14 steady state, n=10, gCV 49.5%): 3.72 µM·h | Difference in pharmacokinetic parameters between healthy volunteers and patients with IPF ([4]; in vivo): no difference | Effect on lung function parameters ([5]; over the course of the trial): no clear effect | Trend towards a slight reduction in FVC over time (seen in placebo group) ([5]; data not shown): not observed | Human lung fibroblast proliferation [6]: inhibition | Myofibroblast transformation [6]: inhibition
